The source of these data is ChEMBL document CHEMBL1126280, “Development of a novel series of styrylquinoline compounds as high-affinity leukotriene D4 receptor antagonists: synthetic and structure-activity studies leading to the discovery of (+-)-3-[[[3-[2-(7-chloro-2-quinolinyl)-(E)-ethenyl]phenyl][[3- (dimethylamino)-3-oxopropyl]thio]methyl]thio]propionic …” (J Med Chem, 1992).

SMILES strings stand for the structures.

One assay deals with Cavia porcellus. As to the kind of experiment: Compound was evaluated in vivo for its effective dose against bronchoconstriction induced by LTD4 (0.2 ug/kg, iv) in anesthetized guinea pigs followed by id administration. It counts as functional. The essentials:
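Anesthetized guinea pigs were dosed once intraduodenally and challenged with LTD4 (0.2 μg/kg iv) 10, 30 and 50 min later. The effective dose is the minimum id dose giving over 50% inhibition of bronchoconstriction within 50 min. The number of experiments is reported with each value.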

The subject of assay [1] is Rattus norvegicus. As to the kind of experiment: Compound was evaluated in vivo for inhibition of dyspnea induced by a 5 min aerosol of ovalbumin in 6 hyperreactive rats for each of three doses. It counts as functional. In short, it runs like this: (§1)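 Oral dosing in hyperreactive rats. Dyspnea was provoked by a 5 min ovalbumin aerosol. Six rats were used at each of three doses. The ED50 was derived from the percent inhibition of dyspnea across those doses.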

Assay [2] deals with T1, Cysteinyl leukotriene receptor 1 (Cavia porcellus, UniProt Q2NNR5).
T1 sequence (Q2NNR5 whole entry): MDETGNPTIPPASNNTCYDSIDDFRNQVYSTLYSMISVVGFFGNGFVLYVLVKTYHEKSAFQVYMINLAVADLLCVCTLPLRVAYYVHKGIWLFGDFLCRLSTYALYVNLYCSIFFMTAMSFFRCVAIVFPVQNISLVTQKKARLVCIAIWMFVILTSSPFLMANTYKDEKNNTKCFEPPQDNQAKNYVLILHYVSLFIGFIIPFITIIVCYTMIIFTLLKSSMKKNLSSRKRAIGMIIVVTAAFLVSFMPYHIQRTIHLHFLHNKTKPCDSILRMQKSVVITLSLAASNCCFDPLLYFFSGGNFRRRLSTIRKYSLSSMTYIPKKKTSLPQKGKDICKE
As to the kind of experiment: (§2) In vitro inhibition of [3H]LTD4 binding to guinea pig lung membranes. The class given is tissue-based, Membrane.

Assay [3] concerns the target T1, Cysteinyl leukotriene receptor 1. The description is as §2. The class given is functional, tissue-based, Membrane.
Assay [4] concerns the target T2, Cysteinyl leukotriene receptor 1 (Cavia porcellus) (UniProt Q2NNR5).
T2 sequence (whole entry): T1 sequence (Q2NNR5 whole entry)
As to the kind of experiment: In vitro inhibition of [3H]LTD4 binding to guinea pig lung membranes at 1 uM. It counts as functional, tissue-based. Conditions: Membrane.

For assay [5], the system named is Rattus norvegicus. As to the kind of experiment: Compound was evaluated in vivo for inhibition of dyspnea induced by a 5 min aerosol of ovalbumin in 6 hyperreactive rats at dose of 0.5 mg/Kg. The class given is functional. The essentials:
(§3)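 Oral single-dose test in hyperreactive rats, six animals, with dyspnea provoked by a 5 min ovalbumin aerosol. The value is the percent inhibition of dyspnea at the one stated dose.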

Assay [6] concerns Rattus norvegicus. As to the kind of experiment: Compound was evaluated in vivo for inhibition of dyspnea induced by a 5 min aerosol of ovalbumin in six hyperactive rats for each of three doses. It counts as functional. In short, it runs like this:
as §1

The subject of assay [7] is Rattus norvegicus. As to the kind of experiment: Compound was evaluated in vivo for inhibition of dyspnea induced by a 5 min aerosol of ovalbumin in 6 hyperreactive rats at dose of 1.5 mg/Kg. It counts as functional. In short, it runs like this:
as §3

One may read the ED50 as the dose at which the effect has come halfway, by size or by number of responders. Lower therefore signals greater potency. On to `O=C(O)CCSC(SCCC(=O)O)c1cccc(/C=C/c2ccc3ccc(Cl)cc3n2)c1`, for which, in the assay with Cavia porcellus, the Effective dose is 0.5 mg/kg. Further, the ED50 in the assay with Rattus norvegicus [1] was 0.1 mg/kg.

A word on the IC50: it is the concentration that gives 50% inhibition. A higher IC50 goes with weaker potency. In assay [2], `O=C(O)CCSC(SCCC(=O)O)c1cccc(CCCc2ccc3ccc(Cl)cc3n2)c1` gave an IC50 of 250 nM.

With `COC(=O)COc1cccc(/C=C/c2ccc3cc(C)ccc3n2)c1`, the IC50 in assay [3] amounted to 930 nM. For the same compound, the Effective dose in the assay with Cavia porcellus was more than 10 mg/kg.

In the case of `C(=C\c1ccc2ccccc2n1)/c1ccccc1`, the concentration for half-maximal inhibition (IC50) in assay [2] was found to be 6000 nM.

In turn, `O=C([O-])CCCOc1cccc(/C=C/c2ccc3cc(Cl)c(Cl)cc3n2)c1.[Na+]` came in with an Effective dose in the assay on Cavia porcellus of 1 mg/kg. The median effective dose (ED50) in the assay with Rattus norvegicus [1] is 0.5 mg/kg.

In the case of `C(=C\c1ccc2ccccc2n1)/c1cccnc1`, the IC50 in assay [2] stood at 6000 nM.

As a reminder, the inhibition is the share of the control response that was lost under treatment. Higher therefore signals a response far below the control. Consider `O=C(O)CCCOc1cccc(/C=C/c2ccc3ccccc3c2)c1`, for which the inhibition in assay [4] came out at 11%.

For `O=C(O)CCSC(SCCC(=O)O)c1cccc(OCc2ccc3ccc(Cl)cc3n2)c1`, the IC50 in assay [2] came to 13.6 nM.

As for `O=C([O-])CCCOc1cccc(/C=C/c2ccc3c(Cl)cccc3n2)c1.[Na+]`, in the assay with Cavia porcellus, the Effective dose is more than 5 mg/kg.

`CCCC/C=C/c1ccc2nc(/C=C/c3cccc(OCC(=O)OC)c3)ccc2c1` came in with an inhibition in assay [4] of 12%.

What is called inhibition in vivo is how much of the control response was suppressed. Lower therefore signals a response near the control. For the compound `O=C([O-])CCCOc1cccc(/C=C/c2ccc3ccc(Cl)cc3n2)c1.[Na+]`, the Effective dose in the assay with Cavia porcellus was 2.5 mg/kg. Further, the inhibition in vivo at 0.5 mg/kg in the assay with Rattus norvegicus [5] worked out at 41%.

Consider `CN(C)CCSC(SCCC(=O)O)c1cccc(/C=C/c2ccc3ccc(Cl)cc3n2)c1` (stereo unspecified), for which the IC50 in assay [2] was determined as 60 nM.

Compound `O=C(O)CCSC(SCCC(=O)O)c1cccc(C2CC2c2ccc3ccc(Cl)cc3n2)c1` (stereo unspecified) displayed an IC50 in assay [2] of 32 nM.

In turn, `O=C(O)CCSC(SCCC(=O)O)c1cccc(CCc2ccc3ccc(Cl)cc3n2)c1` had an IC50 in assay [2] of 57 nM.

Turning to `C(=C\c1ccc2ccccc2n1)/c1ccncc1`, the IC50 in assay [2] is 3300 nM.

In turn, `O=C(O)CCSC(SCCC(=O)O)c1cccc(NC(=O)c2ccc3ccccc3n2)c1` had a half-maximal inhibitory concentration (IC50) in assay [2] of 440 nM.

`CN(C)C(=O)CCSC(SCCC(=O)O)c1cccc(/C=C/c2ccc3ccc(Cl)cc3n2)c1` (stereo unspecified) [MK-571]: in the assay with Cavia porcellus, the Effective dose was 0.1 mg/kg. Further, the IC50 in assay [2] came to 0.8 nM. This compound gave an ED50 in the assay with Rattus norvegicus [1] of 0.07 mg/kg.

As to `CCOC(=O)CCCOc1cccc(/C=C/c2ccc3ccccc3n2)c1`, the Effective dose with Cavia porcellus came to 5 mg/kg. The compound also had an ED50 with Rattus norvegicus [1] of 1.5 mg/kg.

Turning to `CN(C)C(=O)CCSC(SCCC(=O)O)c1cccc(SCc2ccc3ccc(Cl)cc3n2)c1` (stereo unspecified), in assay [2], the half-inhibitory concentration (IC50) was determined as 89 nM.

With `CC(Oc1cccc(Sc2ccc3ccc(Cl)cc3n2)c1)C(=O)O` (stereo unspecified), the inhibition in assay [4] was 24%.

For the compound `COC(=O)COc1cccc(/C=C/c2ccc3ccccc3n2)c1`, in the assay on Cavia porcellus, the Effective dose came out at 10 mg/kg. For the same compound, the ED50 in the assay on Rattus norvegicus [1] worked out at 2 mg/kg.

Compound `NC(=O)CCSC(SCCC(=O)O)c1cccc(/C=C/c2ccc3ccc(Cl)cc3n2)c1` (stereo unspecified) displayed an Effective dose in the assay with Cavia porcellus of 0.5 mg/kg. The concentration for half-maximal inhibition (IC50) in assay [2] amounted to 0.3 nM.

A word on the Inhibition: it is the relative decrease from the control value, in per cent. A higher Inhibition goes with a strong effect. `O=C(O)CCSC(SCCC(=O)N1CCOCC1)c1cccc(/C=C/c2ccc3ccc(Cl)cc3n2)c1` (stereo unspecified): the Inhibition in the assay on Rattus norvegicus [6] came out at 43%. This compound also showed a half-inhibitory concentration (IC50) in assay [2] of 2.2 nM. In addition, the Effective dose in the assay with Rattus norvegicus [1] came out at 0.15 mg/kg.

`O=C([O-])CCCOc1cccc(/C=C/c2ccc3cc(Cl)ccc3n2)c1.[Na+]`: the Effective dose with Cavia porcellus was determined as 5 mg/kg. Also, testing at 1.5 mg/kg with Rattus norvegicus [7] gave an inhibition in vivo of 40%.
